Reference: ChEMBL document CHEMBL1938353, “Discovery and optimization of aminopyrimidinones as potent and state-dependent Nav1.7 antagonists” (Bioorg Med Chem Lett, 2012)
Converted amounts (≈) assume the structure as drawn.

Columns and labels:
[1] = molecular target: T1, Sodium channel protein type 9 subunit alpha (Homo sapiens, UniProt Q15858); test: Antagonist activity at 20% inactivated human sodium channel Nav1.7 expressed in human HEK293 cells by patch-clamp electrophysiological assay; type: functional, cell-based
T1 sequence (Q15858 whole entry): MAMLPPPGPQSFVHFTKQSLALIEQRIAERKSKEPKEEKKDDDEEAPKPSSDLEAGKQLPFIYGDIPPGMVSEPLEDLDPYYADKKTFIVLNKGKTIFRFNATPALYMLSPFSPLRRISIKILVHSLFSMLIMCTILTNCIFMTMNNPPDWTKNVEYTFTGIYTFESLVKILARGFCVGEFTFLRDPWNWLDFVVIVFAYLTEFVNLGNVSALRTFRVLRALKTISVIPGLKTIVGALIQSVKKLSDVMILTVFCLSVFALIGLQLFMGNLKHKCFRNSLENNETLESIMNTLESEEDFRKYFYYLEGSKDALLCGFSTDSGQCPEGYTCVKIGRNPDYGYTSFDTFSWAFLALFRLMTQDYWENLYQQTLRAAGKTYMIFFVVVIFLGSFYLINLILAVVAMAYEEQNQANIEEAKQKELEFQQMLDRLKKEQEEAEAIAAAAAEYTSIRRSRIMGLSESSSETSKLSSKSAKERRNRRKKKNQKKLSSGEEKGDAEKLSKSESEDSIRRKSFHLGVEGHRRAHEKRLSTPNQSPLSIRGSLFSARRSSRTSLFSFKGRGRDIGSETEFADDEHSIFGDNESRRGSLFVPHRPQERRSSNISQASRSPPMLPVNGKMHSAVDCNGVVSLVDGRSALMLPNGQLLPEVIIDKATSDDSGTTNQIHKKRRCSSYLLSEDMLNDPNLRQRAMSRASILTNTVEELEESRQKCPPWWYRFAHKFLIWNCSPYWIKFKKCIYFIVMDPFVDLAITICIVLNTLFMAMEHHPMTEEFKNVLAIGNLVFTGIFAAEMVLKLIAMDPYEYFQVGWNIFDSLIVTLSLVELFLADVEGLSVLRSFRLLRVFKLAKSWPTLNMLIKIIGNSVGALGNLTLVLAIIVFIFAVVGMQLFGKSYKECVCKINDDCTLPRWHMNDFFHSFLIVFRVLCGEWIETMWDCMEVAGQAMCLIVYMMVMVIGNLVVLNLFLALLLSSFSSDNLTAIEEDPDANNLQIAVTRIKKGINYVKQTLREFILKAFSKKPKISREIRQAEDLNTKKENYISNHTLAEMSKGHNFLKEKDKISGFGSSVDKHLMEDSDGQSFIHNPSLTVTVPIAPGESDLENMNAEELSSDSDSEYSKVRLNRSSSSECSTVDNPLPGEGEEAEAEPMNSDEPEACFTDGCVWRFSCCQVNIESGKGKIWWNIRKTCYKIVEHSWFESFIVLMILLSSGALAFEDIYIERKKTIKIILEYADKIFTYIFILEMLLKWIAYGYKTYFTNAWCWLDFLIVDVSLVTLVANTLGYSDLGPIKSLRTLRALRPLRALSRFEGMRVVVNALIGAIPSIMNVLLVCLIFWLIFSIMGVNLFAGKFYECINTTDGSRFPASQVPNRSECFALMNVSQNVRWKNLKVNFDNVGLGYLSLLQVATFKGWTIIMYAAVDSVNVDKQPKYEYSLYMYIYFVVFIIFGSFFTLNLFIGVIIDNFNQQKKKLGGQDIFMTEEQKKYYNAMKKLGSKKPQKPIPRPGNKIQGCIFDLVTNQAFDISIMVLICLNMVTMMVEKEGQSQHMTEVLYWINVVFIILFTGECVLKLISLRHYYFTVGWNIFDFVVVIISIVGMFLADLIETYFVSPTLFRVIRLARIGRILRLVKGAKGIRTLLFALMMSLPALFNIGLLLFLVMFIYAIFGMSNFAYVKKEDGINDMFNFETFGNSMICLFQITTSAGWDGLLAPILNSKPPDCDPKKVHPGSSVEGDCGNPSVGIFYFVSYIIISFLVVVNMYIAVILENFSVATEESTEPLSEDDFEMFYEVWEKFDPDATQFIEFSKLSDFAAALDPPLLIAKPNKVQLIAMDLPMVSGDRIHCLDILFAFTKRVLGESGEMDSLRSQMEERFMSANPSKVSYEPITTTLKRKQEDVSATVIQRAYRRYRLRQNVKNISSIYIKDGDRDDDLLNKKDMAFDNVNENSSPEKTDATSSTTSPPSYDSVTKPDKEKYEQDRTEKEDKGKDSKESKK
Method in brief: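 Automated PatchXpress electrophysiology on hNav1.7 channels with an average 20% contribution from inactivated channels. Dose-response curves built from single-concentration tests on many cells. IC50 is the average of at least two determinations.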

[2] = molecular target: T1, Sodium channel protein type 9 subunit alpha; test: Antagonist activity at 20% inactivated human sodium channel Nav1.7 expressed in human HEK293 cells by manual patch-clamp electrophysiological assay; type: functional, cell-based
Method in brief: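 Manual electrophysiology on hNav1.7; holding voltage set, and adjusted as needed during the experiment, to give steady 20% inactivation. […] Values are the average of at least two determinations.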

[3] = molecular target: T1, Sodium channel protein type 9 subunit alpha; test: Antagonist activity at non-inactivated human sodium channel Nav1.7 expressed in human HEK293 cells by manual patch-clamp electrophysiological assay; type: functional, cell-based
Method in brief: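 Manual electrophysiology on fully noninactivated hNav1.7 with holding voltage set to -140 mV. […] Values are the average of at least two determinations.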

[4] = molecular target: Sodium channel protein type 5 subunit alpha (Homo sapiens, UniProt Q14524); test: Antagonist activity at partially inactivated human sodium channel Nav1.5 expressed in human HEK293 cells by patch-clamp electrophysiological assay; type: functional, cell-based
Sequence of Sodium channel protein type 5 subunit alpha (Q14524 whole entry): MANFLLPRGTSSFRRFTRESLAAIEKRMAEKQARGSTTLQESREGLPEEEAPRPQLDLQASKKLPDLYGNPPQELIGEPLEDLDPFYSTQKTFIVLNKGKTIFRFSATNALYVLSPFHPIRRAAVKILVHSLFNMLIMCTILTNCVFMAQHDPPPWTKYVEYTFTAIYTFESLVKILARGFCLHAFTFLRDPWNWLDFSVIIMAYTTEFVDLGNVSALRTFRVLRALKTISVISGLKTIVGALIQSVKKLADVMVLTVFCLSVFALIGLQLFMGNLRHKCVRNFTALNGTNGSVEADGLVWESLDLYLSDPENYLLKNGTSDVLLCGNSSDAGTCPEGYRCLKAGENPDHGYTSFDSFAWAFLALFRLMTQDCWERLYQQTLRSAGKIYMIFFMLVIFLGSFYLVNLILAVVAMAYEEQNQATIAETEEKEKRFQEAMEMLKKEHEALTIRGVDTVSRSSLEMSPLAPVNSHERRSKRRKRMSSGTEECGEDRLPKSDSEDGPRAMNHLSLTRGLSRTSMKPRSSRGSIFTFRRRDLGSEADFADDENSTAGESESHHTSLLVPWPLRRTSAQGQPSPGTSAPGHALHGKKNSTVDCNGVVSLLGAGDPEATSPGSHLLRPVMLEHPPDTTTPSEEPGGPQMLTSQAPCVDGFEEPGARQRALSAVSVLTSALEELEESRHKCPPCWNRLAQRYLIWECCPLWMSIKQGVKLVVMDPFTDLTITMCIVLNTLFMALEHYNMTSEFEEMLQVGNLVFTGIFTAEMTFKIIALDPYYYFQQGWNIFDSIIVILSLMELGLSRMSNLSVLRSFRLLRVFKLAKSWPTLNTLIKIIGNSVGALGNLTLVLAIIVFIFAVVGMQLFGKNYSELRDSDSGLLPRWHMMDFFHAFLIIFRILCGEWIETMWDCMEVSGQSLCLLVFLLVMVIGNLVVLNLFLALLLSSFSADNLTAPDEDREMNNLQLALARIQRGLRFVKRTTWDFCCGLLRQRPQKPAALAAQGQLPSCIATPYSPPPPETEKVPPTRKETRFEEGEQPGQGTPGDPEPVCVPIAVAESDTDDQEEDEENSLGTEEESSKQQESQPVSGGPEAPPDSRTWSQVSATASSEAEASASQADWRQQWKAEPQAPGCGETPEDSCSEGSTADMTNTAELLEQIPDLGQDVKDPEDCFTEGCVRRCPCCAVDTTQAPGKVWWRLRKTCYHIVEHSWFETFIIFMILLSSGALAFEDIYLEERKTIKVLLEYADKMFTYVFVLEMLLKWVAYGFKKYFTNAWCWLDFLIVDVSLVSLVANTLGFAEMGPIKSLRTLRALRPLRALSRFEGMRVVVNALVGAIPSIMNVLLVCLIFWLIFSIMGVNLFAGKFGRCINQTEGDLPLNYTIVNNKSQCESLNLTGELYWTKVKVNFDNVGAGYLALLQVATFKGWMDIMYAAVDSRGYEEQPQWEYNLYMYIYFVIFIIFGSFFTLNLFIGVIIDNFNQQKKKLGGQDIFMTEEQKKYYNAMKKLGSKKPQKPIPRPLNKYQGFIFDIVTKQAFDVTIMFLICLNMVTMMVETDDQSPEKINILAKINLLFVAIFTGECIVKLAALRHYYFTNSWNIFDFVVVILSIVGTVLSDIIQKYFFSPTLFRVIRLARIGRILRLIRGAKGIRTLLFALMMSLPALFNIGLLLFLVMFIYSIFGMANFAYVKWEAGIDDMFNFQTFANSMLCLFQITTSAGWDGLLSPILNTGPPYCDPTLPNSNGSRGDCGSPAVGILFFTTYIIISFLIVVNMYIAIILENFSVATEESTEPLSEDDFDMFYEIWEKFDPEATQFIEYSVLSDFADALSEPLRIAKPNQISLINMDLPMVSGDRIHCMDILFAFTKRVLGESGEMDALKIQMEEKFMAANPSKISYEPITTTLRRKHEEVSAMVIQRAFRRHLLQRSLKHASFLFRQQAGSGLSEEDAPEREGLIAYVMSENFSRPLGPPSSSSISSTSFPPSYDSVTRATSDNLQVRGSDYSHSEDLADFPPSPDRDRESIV

[5] = Solubility of the compound in simulated intestinal fluid; type: physicochemical
[6] = Solubility of the compound in phosphate buffer saline; type: physicochemical; conditions: phosphate buffered saline
[7] = Solubility of the compound in 0.01 N HCl; type: physicochemical
[8] = test system: MDR1 (P-gp); test: Apparent permeability across pig LLC-PK1 cells over expressing human MDR1 at 5 uM in presence 0.1 % BSA; type: ADME, cell-based, Sus scrofa
Method in brief: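 MDR1-LLC-PK1 pig kidney cells expressing human MDR1. Compound tested at 5 µM with 0.1% BSA. Permeability is the average of the apical-to-basolateral and basolateral-to-apical apparent permeability values.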

[9] = Clearance in Sprague-Dawley rat at 0.5 mg/kg, iv; type: ADME, organism-based; design: dose 0.5 mg/kg, route intravenous; conditions: in vivo
[10] = Volume of distribution at steady state in Sprague-Dawley rat at 0.5 mg/kg, iv; type: ADME, organism-based; design: dose 0.5 mg/kg, route intravenous; conditions: in vivo, read-out: Vdss
[11] = Half life in Sprague-Dawley rat at 0.5 mg/kg, iv; type: ADME, organism-based; design: dose 0.5 mg/kg, route intravenous; conditions: in vivo
[12] = test system: Hepatocyte; test: Drug metabolism in rat hepatocytes assessed as glucuronide adduct formation at 18.7 mins; type: ADME, cell-based; conditions: 0.311667 h
[13] = molecular target: Voltage-gated inwardly rectifying potassium channel KCNH2 (Homo sapiens, UniProt Q12809); test: Displacement of dofetilide from human ERG
Sequence of Voltage-gated inwardly rectifying potassium channel KCNH2 (Q12809 whole entry): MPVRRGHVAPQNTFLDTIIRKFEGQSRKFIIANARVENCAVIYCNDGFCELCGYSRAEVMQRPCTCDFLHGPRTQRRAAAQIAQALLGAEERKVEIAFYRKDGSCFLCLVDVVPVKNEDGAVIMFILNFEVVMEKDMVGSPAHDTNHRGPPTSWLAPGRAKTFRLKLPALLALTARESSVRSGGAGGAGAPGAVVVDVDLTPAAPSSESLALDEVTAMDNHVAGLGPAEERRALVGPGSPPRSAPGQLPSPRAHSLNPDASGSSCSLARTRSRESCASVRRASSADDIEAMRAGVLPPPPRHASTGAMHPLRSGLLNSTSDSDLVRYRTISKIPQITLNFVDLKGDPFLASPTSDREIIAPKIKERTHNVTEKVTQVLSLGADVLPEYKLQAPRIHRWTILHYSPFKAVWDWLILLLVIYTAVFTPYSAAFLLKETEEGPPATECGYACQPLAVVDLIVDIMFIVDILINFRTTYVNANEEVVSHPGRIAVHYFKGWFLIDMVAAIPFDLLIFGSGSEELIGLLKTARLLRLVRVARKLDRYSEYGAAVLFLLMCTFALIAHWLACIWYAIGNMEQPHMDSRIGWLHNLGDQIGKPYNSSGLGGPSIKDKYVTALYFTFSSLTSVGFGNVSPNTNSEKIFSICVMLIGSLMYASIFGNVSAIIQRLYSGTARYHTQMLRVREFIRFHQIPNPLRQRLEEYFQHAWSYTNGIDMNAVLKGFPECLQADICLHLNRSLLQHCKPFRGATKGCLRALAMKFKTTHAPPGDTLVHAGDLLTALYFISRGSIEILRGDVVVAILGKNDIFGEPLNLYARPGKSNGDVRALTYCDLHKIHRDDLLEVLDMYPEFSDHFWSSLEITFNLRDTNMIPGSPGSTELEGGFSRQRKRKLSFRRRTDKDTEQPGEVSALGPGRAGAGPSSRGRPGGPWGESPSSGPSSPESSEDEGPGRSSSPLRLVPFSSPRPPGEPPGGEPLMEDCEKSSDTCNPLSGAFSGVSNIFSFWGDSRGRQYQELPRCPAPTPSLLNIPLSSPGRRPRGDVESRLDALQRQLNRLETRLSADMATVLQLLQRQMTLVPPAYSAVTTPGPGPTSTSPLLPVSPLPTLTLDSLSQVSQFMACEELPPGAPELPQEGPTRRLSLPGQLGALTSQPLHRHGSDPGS

[14] = test system: LLC-PK1; test: Efflux ratio of permeability from […] side in pig LLC-PK1 cells over expressing human MDR1; type: ADME, cell-based, Sus scrofa
Method in brief: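 Pig kidney LLC-PK1 cells expressing human MDR1. Compound tested in the presence of 0.1% BSA. Apparent permeability was measured in both the apical-to-basolateral and basolateral-to-apical directions.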

[15] = test system: Liver microsomes; test: Metabolic stability in human liver microsomes after 15 mins; type: ADME, Microsome; conditions: 0.25 h
[16] = test system: Liver microsomes; test: Metabolic stability in rat liver microsomes after 15 mins; type: ADME, Microsome; conditions: 0.25 h
[17] = Ratio of drug level in brain to plasma in ip dosed rat; type: ADME, organism-based; conditions: brain and plasma, read-out: BPR
[18] = organism: Rattus norvegicus; test: Toxicity in rat assessed as reduction in total basic movement by open field test; type: organism-based; design: scale not given: the % may be the effect or the level left; conditions: in vivo
[19] = organism: Rattus norvegicus; test: Toxicity in rat assessed as complete reduction in rearing behavior by open field test; type: organism-based; design: scale not given: the % may be the effect or the level left; conditions: in vivo

`CC(C)(C)c1ccc(CSc2nc(N)cc(O)n2)cc1` showed an IC50 [1] of 0.68 µM, an IC50 [2] of 340 nM and an IC50 [3] of 2200 nM. It also gave an IC50 [4] of 300 nM, a solubility [5] of 67 µg/mL (≈ 232 µM) and a solubility [6] of 5 µg/mL (≈ 17.3 µM). For the same molecule, the solubility [7] was 4 µg/mL (≈ 13.8 µM), the Papp at 5 µM [8] was 27 ×10⁻⁶ cm/s and the clearance [9] was 85 mL/min/kg. For the same molecule, the Vd [10] was 7.9 L/kg, the half-life [11] was 162 min and the Drug metabolism [12] was “Active”.
Work on `Nc1cc(=O)[nH]c(SCc2ccc(Cl)cc2)n1` yielded an IC50 [1] of 4.7 µM.
In the case of `CCCCCCCSc1nc(N)cc(=O)[nH]1`, the IC50 [1] is reported as 0.94 µM, the IC50 [2] is reported as 400 nM and the IC50 [3] is reported as 1400 nM. It also gave an IC50 [4] of 1200 nM, a Ki [13] of over 15 µM and a solubility [5] of 14 µg/mL (≈ 58 µM). For the same molecule, the solubility [6] was 2 µg/mL (≈ 8.29 µM), the solubility [7] was 3 µg/mL (≈ 12.4 µM) and the Papp at 5 µM [8] was 21 ×10⁻⁶ cm/s. For the same molecule, the Ratio [14] was 1.1, the clearance [9] was 108 mL/min/kg and the Vd [10] was 1.3 L/kg. For the same molecule, the half-life [11] was 15 min.
`N#Cc1ccc(CSc2nc(N)cc(O)n2)cc1` gave an IC50 [1] of over 30 µM.
For `CC(C)(C)c1ccc(CSc2nc(NC(=O)C3CC3)cc(=O)[nH]2)cc1`, the IC50 [1] was 2.5 µM, the Stability [15] was “Unstable” and the Stability [16] was “Unstable”.
Molecule `CC(C)CSc1nc(N)cc(=O)[nH]1` has an IC50 [1] of over 30 µM.
Work on `Nc1cc(=O)[nH]c(SCc2ccc(OC(F)(F)F)cc2)n1` yielded an IC50 [1] of 2.2 µM.
`CS(=O)(=O)c1ccc(CSc2nc(N)cc(=O)[nH]2)cc1` showed an IC50 [1] of over 30 µM.
With `CC(C)(C)c1ccc(CSc2nccc(=O)[nH]2)cc1` the IC50 [1] was over 30 µM.
For `CC(C)(C)c1ccc(CSc2nc(O)cc(=O)[nH]2)cc1`, the IC50 [1] was over 30 µM.
For `CC(=O)Nc1cc(=O)[nH]c(SCc2ccc(C(C)(C)C)cc2)n1`, the IC50 [1] was 1.2 µM, the Stability [15] was “Unstable” and the Stability [16] was “Unstable”.
For `CC(C)(C)OC(=O)Nc1cc(=O)[nH]c(SCc2ccc(C(C)(C)C)cc2)n1`, the IC50 [1] was 7.8 µM.
For `CC(C)(C)c1ccc(CSc2nc(NS(C)(=O)=O)cc(=O)[nH]2)cc1`, the IC50 [1] was over 30 µM.
Work on `CC(C)(C)c1ccc(CSc2nc(N)c(Cl)c(=O)[nH]2)cc1` yielded an IC50 [1] of 4.3 µM.
Molecule `CC(C)(C)c1ccc(CSc2nc(N)c(N)c(=O)[nH]2)cc1` has an IC50 [1] of over 30 µM.
In the case of `CC(C)(C)c1ccc(CSc2nc3[nH]cnc3c(=O)[nH]2)cc1`, the IC50 [1] is reported as over 30 µM.
For `Cn1c(SCc2ccc(C(C)(C)C)cc2)nc(N)cc1=O`, the IC50 [1] was 0.42 µM, the IC50 [2] was 80 nM and the IC50 [3] was 500 nM. For the same molecule, the IC50 [4] was 200 nM, the Ki [13] was over 15 µM and the solubility [5] was 14 µg/mL (≈ 46.1 µM). The solubility [6] was 10 µg/mL (≈ 33 µM), the solubility [7] was 1 µg/mL (≈ 3.3 µM) and the Papp at 5 µM [8] was 16 ×10⁻⁶ cm/s. For the same molecule, the Ratio [14] was 1, the clearance [9] was 18.3 mL/min/kg and the Vd [10] was 2.6 L/kg. The half-life [11] was 234 min, the Kp [17] was 3.3 and the Activity [18] was 81%. For the same molecule, the Activity [19] was 98%.
With `COc1cc(N)nc(SCc2ccc(C(C)(C)C)cc2)n1` the IC50 [1] was over 30 µM.
With `Cn1c(N)cc(=O)nc1SCc1ccc(C(C)(C)C)cc1` the IC50 [1] was over 30 µM.
